Data reported in ChEMBL document CHEMBL1671747, “Efficacy and safety of intravenous peramivir for treatment of seasonal influenza virus infection” (Antimicrob Agents Chemother, 2010).

Columns and labels:
Conditions in all cases: in vivo
Plasma = experiment: Plasma concentration in human at 600 mg, iv after 36 to 48 hrs; assay type: ADME, organism-based
In short: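 Subjects received a single IV infusion of 300 or 600 mg (mean 5.0 or 10.0 mg/kg; median infusion 0.63 h). Plasma was sampled just before the infusion ended, and on days 2 and 3. Samples were deproteinized and run on C18 LC/MS-MS. Values are medians at end of infusion, 18–24 h and 36–48 h after infusion.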

Homo sapiens [1] = experiment: Toxicity in human patient infected with Influenza virus assessed as increase in monocyte at 300 mg, iv; assay type: organism-based
In short: (§1)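 Adults with seasonal influenza received one intravenous infusion of peramivir (300 or 600 mg) or matching placebo; the median infusion lasted 0.63 h. Blood for haematology, including the white-cell differential, was taken at baseline and on days 3 and 14. Tests were run by blinded technicians. Adverse-event incidence in the 298-subject safety population was compared with placebo by Fisher's exact test.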

Homo sapiens [2] = experiment: Toxicity in human patient infected with Influenza virus assessed as increase in blood glucose at 300 mg, iv; assay type: organism-based
In short: (§2)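 One IV dose of 300 or 600 mg or placebo was given to adults with influenza. Blood (hematology, biochemistry) and urine (including NAG, β2- and α1-microglobulin, protein) were sampled at baseline, day 3 and day 14 by blinded technicians. Adverse-event incidence versus placebo was compared by Fisher's exact test.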

Homo sapiens [3] = experiment: Toxicity in human patient infected with Influenza virus assessed as diarrhea at 300 mg, iv; assay type: organism-based
In short: (§3)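 Adverse events were recorded after one IV dose of 300 or 600 mg or placebo in adults with influenza. Incidence in each peramivir group was compared with placebo by Fisher's exact test.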

Homo sapiens [4] = experiment: Toxicity in human patient infected with Influenza virus assessed as increase in lymphocyte at 300 mg, iv; assay type: organism-based; in short: as §2
Homo sapiens [5] = experiment: Toxicity in human patient infected with Influenza virus assessed as proteinuria at 300 mg, iv; assay type: organism-based
In short: (§4)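 Subjects received a single intravenous peramivir dose (300 or 600 mg) or placebo, infused over a median of 0.63 h. Urinalysis covered protein, albumin and sediment, among other analytes. Urine was collected at baseline and on days 3 and 14 and tested by blinded technicians. Incidence in the safety population (n = 298 treated) was compared with placebo by Fisher's exact test.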

Homo sapiens [6] = experiment: Toxicity in human patient infected with Influenza virus assessed as white blood cells-positive urine at 300 mg, iv; assay type: organism-based; in short: as §4
Homo sapiens [7] = experiment: Toxicity in human patient infected with Influenza virus assessed as beta2 microglobulin in urine at 300 mg, iv; assay type: organism-based; in short: as §2
Homo sapiens [8] = experiment: Toxicity in human patient infected with Influenza virus assessed as decrease in white blood cell count at 300 mg, iv; assay type: organism-based; in short: as §2
Homo sapiens [9] = experiment: Toxicity in human patient infected with Influenza virus assessed as increase in blood bilirubin at 300 mg, iv; assay type: organism-based; in short: as §2
Homo sapiens [10] = experiment: Toxicity in human patient infected with Influenza virus assessed as increase in alanine aminotransferase at 300 mg, iv; assay type: organism-based; in short: as §2
Homo sapiens [11] = experiment: Toxicity in human patient infected with Influenza virus assessed as increase in aspartate aminotransferase at 300 mg, iv; assay type: organism-based; in short: as §2
Homo sapiens [12] = experiment: Toxicity in human patient infected with Influenza virus assessed as increase in alpha1 Microglobulin at 300 mg, iv; assay type: organism-based; in short: as §2
Homo sapiens [13] = experiment: Toxicity in human patient infected with Influenza virus assessed as nausea at 300 mg, iv; assay type: organism-based
In short: (§5)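 In this randomized trial, subjects received a single intravenous infusion of peramivir (300 mg or 600 mg) or matching placebo; the median infusion lasted 0.63 h. Subjects were followed at visits on days 1, 2 (optional), 3, 5, 9 and 14. Adverse-event incidences across the 298 treated subjects were compared with placebo using Fisher's exact test.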

Homo sapiens [14] = experiment: Toxicity in human patient infected with Influenza virus assessed as increase in blood lactate dehydrogenase at 300 mg, iv; assay type: organism-based; in short: as §2
Homo sapiens [15] = experiment: Toxicity in human patient infected with Influenza virus assessed as beta-N-Acetyl-D-glucosaminidase at 300 mg, iv; assay type: organism-based; in short: as §2
Homo sapiens [16] = experiment: Toxicity in human patient infected with Influenza virus assessed as urine containing albumine at 300 mg, iv; assay type: organism-based; in short: as §4
Homo sapiens [17] = experiment: Toxicity in human patient infected with Influenza virus assessed as decrease in total Protein at 300 mg, iv; assay type: organism-based; in short: as §2
Homo sapiens [18] = experiment: Toxicity in human patient infected with Influenza virus assessed as lymphocyte morphology abnormal at 300 mg, iv; assay type: organism-based; in short: as §1
Homo sapiens [19] = experiment: Toxicity in human patient infected with Influenza virus assessed as nasopharyngitis at 300 mg, iv; assay type: organism-based; in short: as §5
Homo sapiens [20] = experiment: Toxicity in human patient infected with Influenza virus assessed as increase in blood phosphate at 300 mg, iv; assay type: organism-based; in short: as §2
Homo sapiens [21] = experiment: Toxicity in human patient infected with Influenza virus assessed as monocyte at 600 mg, iv; assay type: organism-based; in short: as §1
Homo sapiens [22] = experiment: Toxicity in human patient infected with Influenza virus assessed as increase in blood glucose at 600 mg, iv; assay type: organism-based; in short: as §2
Homo sapiens [23] = experiment: Toxicity in human patient infected with Influenza virus assessed as diarrhea at 600 mg, iv; assay type: organism-based; in short: as §3
Homo sapiens [24] = experiment: Toxicity in human patient infected with Influenza virus assessed as increase in lymphocyte at 600 mg, iv; assay type: organism-based; in short: as §2
Homo sapiens [25] = experiment: Toxicity in human patient infected with Influenza virus assessed as proteinuria at 600 mg, iv; assay type: organism-based; in short: as §4
Homo sapiens [26] = experiment: Toxicity in human patient infected with Influenza virus assessed as white blood cells-positive urine at 600 mg, iv; assay type: organism-based; in short: as §4
Homo sapiens [27] = experiment: Toxicity in human patient infected with Influenza virus assessed as beta2 microglobulin in urine at 600 mg, iv; assay type: organism-based; in short: as §2
Homo sapiens [28] = experiment: Toxicity in human patient infected with Influenza virus assessed as decrease in white blood cell count at 600 mg, iv; assay type: organism-based; in short: as §2
Homo sapiens [29] = experiment: Toxicity in human patient infected with Influenza virus assessed as increase in blood bilirubin at 600 mg, iv; assay type: organism-based; in short: as §2
Homo sapiens [30] = experiment: Toxicity in human patient infected with Influenza virus assessed as increase in alanine aminotransferase at 600 mg, iv; assay type: organism-based; in short: as §2
Homo sapiens [31] = experiment: Toxicity in human patient infected with Influenza virus assessed as increase in aspartate aminotransferase at 600 mg, iv; assay type: organism-based; in short: as §2
Homo sapiens [32] = experiment: Toxicity in human patient infected with Influenza virus assessed as increase in alpha1 microglobulin at 600 mg, iv; assay type: organism-based; in short: as §2
Homo sapiens [33] = experiment: Toxicity in human patient infected with Influenza virus assessed as nausea at 600 mg, iv; assay type: organism-based; in short: as §5
Homo sapiens [34] = experiment: Toxicity in human patient infected with Influenza virus assessed as increase in blood lactate dehydrogenase at 600 mg, iv; assay type: organism-based; in short: as §2

For `CCC(CC)[C@H](NC(C)=O)[C@@H]1[C@H](O)[C@@H](C(=O)O)C[C@H]1NC(=N)N` [PERAMIVIR ANHYDROUS], the Cp (Plasma) was 10.7 ng/mL, the Activity (Homo sapiens [1]) was “Toxic” and the Activity (Homo sapiens [2]) was “Toxic”. The Activity (Homo sapiens [3]) was “Toxic”, the Activity (Homo sapiens [4]) was “Toxic” and the Activity (Homo sapiens [5]) was “Toxic”. The Activity (Homo sapiens [6]) was “Toxic”, the Activity (Homo sapiens [7]) was “Toxic” and the Activity (Homo sapiens [8]) was “Toxic”. For the same molecule, the Activity (Homo sapiens [9]) was “Toxic”, the Activity (Homo sapiens [10]) was “Toxic” and the Activity (Homo sapiens [11]) was “Toxic”. For the same molecule, the Activity (Homo sapiens [12]) was “Toxic”, the Activity (Homo sapiens [13]) was “Toxic” and the Activity (Homo sapiens [14]) was “Toxic”. The Activity (Homo sapiens [15]) was “Toxic”, the Activity (Homo sapiens [16]) was “Toxic” and the Activity (Homo sapiens [17]) was “Toxic”. The Activity (Homo sapiens [18]) was “Toxic”, the Activity (Homo sapiens [19]) was “Toxic” and the Activity (Homo sapiens [20]) was “Toxic”. For the same molecule, the Activity (Homo sapiens [21]) was “Toxic”, the Activity (Homo sapiens [22]) was “Toxic” and the Activity (Homo sapiens [23]) was “Toxic”. The Activity (Homo sapiens [24]) was “Toxic”, the Activity (Homo sapiens [25]) was “Toxic” and the Activity (Homo sapiens [26]) was “Toxic”. The Activity (Homo sapiens [27]) was “Toxic”, the Activity (Homo sapiens [28]) was “Toxic” and the Activity (Homo sapiens [29]) was “Toxic”. For the same molecule, the Activity (Homo sapiens [30]) was “Toxic”, the Activity (Homo sapiens [31]) was “Toxic” and the Activity (Homo sapiens [32]) was “Toxic”. For the same molecule, the Activity (Homo sapiens [33]) was “Toxic” and the Activity (Homo sapiens [34]) was “Toxic”.
